{"source": "ChEMBL document CHEMBL3259777", "about": "“The cannabinoid acids, analogs and endogenous counterparts” (Bioorg Med Chem, 2014)", "key": {"[1]": {"test": "Antiinflammatory activity in LPS-induced mouse […] cells assessed as PGJ2 synthesis at 10 uM relative to control", "format": "functional, RAW264.7"}, "[2]": {"species": "Mus musculus", "test": "Stimulation of phospholipase A2 in mouse brain synaptosomes using [1-14C]phosphotidylcholine as substrate assessed as arachidonic acid release relative to control", "format": "subcellular"}, "[3]": {"system": "Mus musculus", "test": "Antiinflammatory activity in mouse peritonitis model assessed as reduction of pro-inflammatory cell migration into peritoneal cavity at 0.3 mg/kg, po", "format": "functional", "set-up": "scale not given: the % may be the effect or the level left", "summary_of_the_method": "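Mouse peritonitis induced by thioglycollate challenge. Compound given orally, and migration of pro-inflammatory cells into the peritoneal cavity quantified.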"}, "[4]": {"system": "RAW", "test": "Antiinflammatory activity in mouse RAW cells assessed as arachidonic acid release at 6 uM after 1 hr by liquid scintillation counting analysis in presence of [14C]-arachidonic acid relative to control", "format": "functional", "summary_of_the_method": "(§1)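 RAW cells labelled 2 hr with 14C-arachidonic acid, then medium changed to RPMI + 0.1% BSA. Cells treated 1 hr with non-radioactive test agent added in 10 µl DMSO; DMSO alone as control. Release counted by LSC on a 0.1 ml medium aliquot, expressed as treated/control, means ± SD.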"}, "[5]": {"system": "RAW", "test": "Antiinflammatory activity in mouse RAW cells assessed as arachidonic acid release at 12 uM after 1 hr by liquid scintillation counting analysis in presence of [14C]-arachidonic acid relative to control", "format": "functional", "summary_of_the_method": "as §1"}, "[6]": {"system": "RAW", "test": "Antiinflammatory activity in mouse RAW cells assessed as arachidonic acid release at 24 uM after 1 hr by liquid scintillation counting analysis in presence of [14C]-arachidonic acid relative to control", "format": "functional", "summary_of_the_method": "as §1"}, "[7]": {"system": "RAW", "test": "Antiinflammatory activity in mouse RAW cells assessed as arachidonic acid release at 3 uM after 1 hr by liquid scintillation counting analysis in presence of [14C]-arachidonic acid relative to control", "format": "functional", "summary_of_the_method": "as §1"}, "[8]": {"test": "Antiinflammatory activity in LPS-induced mouse […] cells assessed as PGJ2 synthesis at 3 uM relative to control", "format": "functional, RAW264.7"}, "[9]": {"test": "Antiinflammatory activity in LPS-induced mouse […] cells assessed as PGJ2 synthesis at 3 uM in presence of polyclonal antiGPR18 relative to control", "format": "functional, RAW264.7"}, "[10]": {"system": "RAW", "test": "Antiinflammatory activity in mouse RAW cells assessed as arachidonic acid release at 1.5 uM after 1 hr by liquid scintillation counting analysis in presence of [14C]-arachidonic acid relative to control", "format": "functional", "summary_of_the_method": "as §1"}, "[11]": {"test": "Drug metabolism in cynomolgus monkey hepatocytes assessed as parent compound remaining after 2 hrs", "format": "ADME, cell-based, Hepatocyte", "conditions": "read-out: Stability"}, "[12]": {"molecular_target": "Cannabinoid receptor 1 (Homo sapiens, UniProt P21554)", "sequence (P21554 whole entry)": "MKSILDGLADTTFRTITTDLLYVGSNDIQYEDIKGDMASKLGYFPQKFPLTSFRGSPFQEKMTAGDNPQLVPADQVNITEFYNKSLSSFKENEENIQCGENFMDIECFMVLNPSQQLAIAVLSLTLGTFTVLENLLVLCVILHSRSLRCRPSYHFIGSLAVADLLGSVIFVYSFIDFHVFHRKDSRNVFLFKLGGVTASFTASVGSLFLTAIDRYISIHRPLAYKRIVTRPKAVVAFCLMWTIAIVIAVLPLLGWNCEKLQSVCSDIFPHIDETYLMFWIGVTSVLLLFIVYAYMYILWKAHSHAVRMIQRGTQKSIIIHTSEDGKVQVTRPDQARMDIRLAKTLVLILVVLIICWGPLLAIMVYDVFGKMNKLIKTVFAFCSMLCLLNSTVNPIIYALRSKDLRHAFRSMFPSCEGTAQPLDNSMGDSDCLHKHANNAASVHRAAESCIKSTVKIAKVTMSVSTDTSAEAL", "test": "Binding affinity to CB1 receptor (unknown origin)"}, "[13]": {"test": "Inhibition of MMP-3 release in TNF alpha-induced HFLS cells at 10 uM", "format": "functional", "conditions": "Homo sapiens"}, "[14]": {"system": "Blood", "test": "Induction of LXA4 production in human blood at 25 uM after 1 hr in presence of 12/15 LOX inhibitor baicalein relative to control", "format": "functional"}, "[15]": {"system": "Mus musculus", "test": "Reduction of cell invasion to peritoneum in zymosan-A-induced FVB mouse peritonitis model at 1.5 mg/kg, iv by mass spectrometry", "format": "functional", "set-up": "scale not given: the % may be the effect or the level left"}, "[16]": {"test": "Plasma concentration in patient at 20 mg, po after 2 hrs", "format": "ADME, organism-based", "conditions": "human", "summary_of_the_method": "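Single oral 20 mg dose in humans. Plasma sampled two hours post-dose, reported as mean ± R.S.D., n=9; glucuronide measured as well.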"}, "[17]": {"test": "Drug metabolism in dog hepatocytes assessed as parent compound remaining after 2 hrs", "format": "ADME, cell-based, Canis lupus familiaris, Hepatocyte", "conditions": "read-out: Stability"}, "[18]": {"system": "Blood", "test": "Induction of LXA4 production in human blood at 1 to 30 uM incubated for 5 hrs by ELISA", "format": "functional"}, "[19]": {"test": "Drug metabolism in rat hepatocytes assessed as parent compound remaining after 2 hrs", "format": "ADME, cell-based, Hepatocyte", "conditions": "read-out: Stability"}, "[20]": {"system": "Rattus norvegicus", "test": "Analgesic activity in rat assessed as reversal of mechanical hyperalgesia at 0.1 to 1 mg/kg, po", "format": "functional", "conditions": "dose mg/kg 0.1-1"}, "[21]": {"system": "Mus musculus", "test": "Induction of LXA4 production in zymosan-A-induced FVB mouse peritonitis model at 1.5 mg/kg, iv by mass spectrometry relative to control", "format": "functional"}, "[22]": {"test": "Induction of LXA4 production in HFLS cells at 1 to 30 uM incubated for 1 hr followed by TNF-alpha challenge for 18 hrs by ELISA relative to control", "format": "functional, Homo sapiens"}, "[23]": {"test": "Drug metabolism in human hepatocytes assessed as parent compound remaining after 2 hrs", "format": "ADME, cell-based, Hepatocyte", "conditions": "read-out: Stability"}, "[24]": {"system": "Rattus norvegicus", "test": "Reversal of PAF-induced allodynia in ip dosed rat after 40 to 60 mins by paw withdrawal test", "format": "functional", "summary_of_the_method": "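Rat tonic inflammatory pain model with platelet-activating factor injected into the hind paw. Doses of 3, 4.5, 6.8, 10.1 and 15.2 mg/kg given i.p. Paw withdrawal threshold to mechanical pressure read 40-60 min post-drug. Approximate ED-50 estimated from the dose-response curve for reversal of PAF-induced allodynia.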"}, "[25]": {"system": "Mus musculus", "test": "Antiinflammatory activity in mouse assessed as adhering leukocytes at 1 mg/kg, po after 6 hrs relative to vehicle-treated control", "format": "functional", "summary_of_the_method": "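Given orally in oil over 0.01 to 1.0 mg/kg. Peritoneal cells collected from mice 6 hours after dosing and cultured 18-20 hours before leukocyte adhesion was measured. Compared with vehicle-dosed mice.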"}, "[26]": {"system": "Mus musculus", "test": "Antiinflammatory activity in mouse assessed as reduction of IL-1beta/TNF-alpha-induced leukocyte count in air pouches at 0.2 mg/kg/day", "format": "functional", "set-up": "scale not given: the % may be the effect or the level left", "summary_of_the_method": "(§2)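 Mouse acute inflammation: IL-1β and TNFα injected into air pouches formed on the back. Drug dosed daily, and leukocytes counted in pouch exudates.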"}, "[27]": {"system": "Mus musculus", "test": "Antiinflammatory activity in mouse assessed as reduction of IL-1beta/TNF-alpha-induced leukocyte count in air pouches at 0.1 mg/kg/day", "format": "functional", "set-up": "scale not given: the % may be the effect or the level left", "summary_of_the_method": "as §2"}}}
{"compound": "CCCCC/C=C\\C/C=C\\C/C=C\\CCCCC(=O)NCC(=O)O", "values": [{"measurement": "Activity", "setting": "[1]", "result": 203, "unit": "%"}]}
{"compound": "CCCCC/C=C\\C/C=C\\C/C=C\\C/C=C\\CCCC(=O)N[C@@H](C)C(=O)O", "values": [{"measurement": "Activity", "setting": "[1]", "result": 212, "unit": "%"}]}
{"compound": "CCCCCCCC/C=C\\CCCCCCCC(=O)NC(C)(C)C(=O)O", "values": [{"measurement": "Activity", "setting": "[1]", "result": 118, "unit": "%"}]}
{"compound": "CCCCC/C=C\\C/C=C\\C/C=C\\C/C=C\\CCCC(=O)NC(C)(C)C(=O)O", "values": [{"measurement": "Activity", "setting": "[1]", "result": 220, "unit": "%"}]}
{"compound": "CCCCCc1cc(O)c2c(c1)OC(C)(C)[C@@H]1CCC(C(=O)O)=C[C@@H]21", "values": [{"measurement": "Activity", "setting": "[2]", "result": 20, "unit": "%"}]}
{"compound": "CCCCC/C=C\\C/C=C\\C/C=C\\C/C=C\\CCCC(=O)NCC(=O)O", "note": "[ARACHIDONOYL GLYCINE]", "values": [{"measurement": "Activity", "setting": "[3]", "result": 60, "unit": "%"}, {"measurement": "T/C", "setting": "[4]", "result": 1.4}, {"measurement": "T/C", "setting": "[5]", "result": 1.85}, {"measurement": "T/C", "setting": "[6]", "result": 2.95}, {"measurement": "T/C", "setting": "[7]", "result": 1.2}, {"measurement": "Activity", "setting": "[8]", "result": 100, "unit": "%"}, {"measurement": "Activity", "setting": "[9]", "result": 50, "unit": "%"}, {"measurement": "T/C", "setting": "[10]", "result": 1}, {"measurement": "Activity", "setting": "[1]", "result": 213, "unit": "%"}]}
{"compound": "CCCCCCC(C)(C)c1cc(O)c2c(c1)OC(C)(C)[C@@H]1CC=C(C(=O)O)C[C@@H]21", "note": "[LENABASUM]", "values": [{"measurement": "remaining at 2 h", "setting": "[11]", "result": 86, "unit": "%"}, {"measurement": "Ki", "setting": "[12]", "result": 5.7, "unit": "nM"}, {"measurement": "inhibition at 10 µM", "setting": "[13]", "result": 88, "unit": "%"}, {"measurement": "Activity", "setting": "[14]", "result": ">90", "unit": "%"}, {"measurement": "Activity", "setting": "[15]", "result": 75, "unit": "%"}, {"measurement": "concentration at 2 h", "setting": "[16]", "result": 599, "unit": "ng/mL"}, {"measurement": "remaining at 2 h", "setting": "[17]", "result": 90, "unit": "%"}, {"measurement": "Ratio", "setting": "[18]", "result": 2}, {"measurement": "remaining at 2 h", "setting": "[19]", "result": 103, "unit": "%"}, {"measurement": "Activity", "setting": "[20]", "result": "<=60%"}, {"measurement": "Ratio", "setting": "[21]", "result": 7}, {"measurement": "Ratio", "setting": "[22]", "result": 2}, {"measurement": "remaining at 2 h", "setting": "[23]", "result": 83, "unit": "%"}, {"measurement": "ED50", "setting": "[24]", "result": 4.2, "unit": "mg/kg"}, {"measurement": "Activity", "setting": "[25]", "result": 24, "unit": "%"}, {"measurement": "Activity", "setting": "[26]", "result": 65.5, "unit": "%"}, {"measurement": "Activity", "setting": "[27]", "result": 42.3, "unit": "%"}]}
{"compound": "CCCCCCCCCCCCCCCC(=O)NCC(=O)O", "note": "[PALMITOYL GLYCINE]", "values": [{"measurement": "Activity", "setting": "[1]", "result": 100, "unit": "%"}]}
